The results in this text go back to ChEMBL document CHEMBL3797061, “Characterizing the Covalent Targets of a Small Molecule Inhibitor of the Lysine Acetyltransferase P300” (ACS Med Chem Lett, 2016).

For one experiment, the target named is Tubulin (Sus scrofa) (UniProt P02554+P02550). Briefly: Inhibition of porcine brain tubulin polymerization assessed as decrease in rate of microtubule formation incubated up to 1 hr by fluorescence analysis. Summed up: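 Porcine tubulin was preincubated with compound and polymerization was then followed by a fluorescence assay. Read-outs were the rate of microtubule formation and final polymer mass. CaCl2 served as the positive control for inhibition.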

Experiment [1] deals with Heterogeneous nuclear ribonucleoprotein H (Homo sapiens) (UniProt P31943). Briefly: Binding affinity to HNRNPH1 in HEK293 proteomes at 20 uM incubated for 16 hrs by TAMRA biotin-azide dye based LC-MS/MS analysis. Type of experiment: cell-based. Summed up: (§1)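 HEK-293 proteome labeled with alkyne probe, then enriched and identified by LC–MS/MS. Spectral counts compared with a no-probe control.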

The target in experiment [2] is Tubulin beta-4A chain (Homo sapiens) (UniProt P04350). The experiment can be described thus: Binding affinity to TUBB4A in HEK293 proteomes assessed as spectral count ratio at 20 uM incubated for 16 hrs by TAMRA biotin-azide dye based LC-MS/MS analysis relative to control. Summed up: as §1
Experiment [3] has as its system HEK293. Briefly: Binding affinity to HEK293 proteomes incubated for 16 hrs using TAMRA-azide dye by SDS-PAGE based fluorescence analysis. The settings on record: Homo sapiens. Type of experiment: cell-based. Summed up:
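HEK-293 cell lysate was incubated 16 h with alkyne probe (5–50 μM) and then conjugated to a fluorescent azide by Cu-catalysed [3+2] cycloaddition. Reactions were quenched in loading buffer without boiling. Proteins were resolved by SDS-PAGE and covalent labeling was imaged by in-gel fluorescence.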

For experiment [4], the target named is Eukaryotic initiation factor 4A-I (Homo sapiens) (UniProt P60842). The experiment can be described thus: Binding affinity to EIF4A1 in HEK293 proteomes assessed as spectral count ratio at 20 uM incubated for 16 hrs by TAMRA biotin-azide dye based LC-MS/MS analysis relative to control. An outline of the steps:
as §1

Experiment [5] concerns HEK293. Briefly: Binding affinity to HEK293 proteomes at 1 uM incubated for 16 hrs using TAMRA-azide dye by SDS-PAGE based fluorescence analysis in presence of iodoacetamide. Format: cell-based. The settings on record: Homo sapiens. An outline of the steps: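 Proteomes were preincubated with iodoacetamide before alkyne-probe treatment. Probe labeling then proceeded by click conjugation to a fluorescent azide, SDS-PAGE without boiling, and fluorescence imaging to test for cysteine-directed labeling.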

Experiment [6] addresses Heat shock 70 kDa protein 1A/1B (Homo sapiens) (UniProt P0DMV8+P0DMV9). Briefly: Binding affinity to HSPA1A/HSPA1B in HEK293 proteomes assessed as spectral count ratio at 20 uM incubated for 16 hrs by TAMRA biotin-azide dye based LC-MS/MS analysis relative to control. Type of experiment: protein assay. An outline of the steps: as §1
Experiment [7] deals with Histone acetyltransferase p300 (Homo sapiens, UniProt Q09472). The experiment can be described thus: Inhibition of recombinant P300 catalytic domain (1284 to 1673 residues) (unknown origin) using FITC- histone H4 peptide (1 to 19 residues) as substrate by electrophoretic mobility shift assay.
The target of experiment [8] is Tubulin alpha-1A chain (Homo sapiens) (UniProt Q71U36). The experiment can be described thus: Binding affinity to TUBA1A in HEK293 proteomes assessed as spectral count ratio at 20 uM incubated for 16 hrs by TAMRA biotin-azide dye based LC-MS/MS analysis relative to control. Summed up: as §1
The target in experiment [9] is 60 kDa heat shock protein, mitochondrial (Homo sapiens) (UniProt P10809). Briefly: Binding affinity to HSPD1 in HEK293 proteomes assessed as spectral count ratio at 20 uM incubated for 16 hrs by TAMRA biotin-azide dye based LC-MS/MS analysis relative to control. An outline of the steps:
as §1

The target in experiment [10] is Tubulin alpha-1C chain (Homo sapiens) (UniProt Q9BQE3). Briefly: Binding affinity to TUBA1C in HEK293 proteomes assessed as spectral count ratio at 20 uM incubated for 16 hrs by TAMRA biotin-azide dye based LC-MS/MS analysis relative to control. Summed up: as §1
For experiment [11], the target named is Alpha-enolase (Homo sapiens) (UniProt P06733). Briefly: Binding affinity to ENO1 in HEK293 proteomes assessed as spectral count ratio at 20 uM incubated for 16 hrs by TAMRA biotin-azide dye based LC-MS/MS analysis relative to control. Summed up: as §1
The target of experiment [12] is Heat shock protein HSP 90-beta (Homo sapiens) (UniProt P08238). The experiment can be described thus: Binding affinity to HSP90AB1 in HEK293 proteomes assessed as spectral count ratio at 20 uM incubated for 16 hrs by TAMRA biotin-azide dye based LC-MS/MS analysis relative to control. An outline of the steps: as §1
Experiment [13] addresses Creatine kinase B-type (Homo sapiens) (UniProt P12277). Briefly: Binding affinity to CKB in HEK293 proteomes assessed as spectral count ratio at 20 uM incubated for 16 hrs by TAMRA biotin-azide dye based LC-MS/MS analysis relative to control. Summed up:
as §1

Experiment [14] has as its target Tubulin alpha-8 chain (Homo sapiens) (UniProt Q9NY65). Briefly: Binding affinity to TUBA8 in HEK293 proteomes assessed as spectral count ratio at 20 uM incubated for 16 hrs by TAMRA biotin-azide dye based LC-MS/MS analysis relative to control. An outline of the steps:
as §1

The target of experiment [15] is Pyruvate kinase PKM (Homo sapiens) (UniProt P14618). The experiment can be described thus: Binding affinity to PKM in HEK293 proteomes assessed as spectral count ratio at 20 uM incubated for 16 hrs by TAMRA biotin-azide dye based LC-MS/MS analysis relative to control. An outline of the steps: as §1
Experiment [16] deals with Tubulin alpha-1B chain (Homo sapiens) (UniProt P68363). Briefly: Binding affinity to TUBA1B in HEK293 proteomes assessed as spectral count ratio at 20 uM incubated for 16 hrs by TAMRA biotin-azide dye based LC-MS/MS analysis relative to control. Summed up: as §1
For experiment [17], the target named is Tubulin beta-5 chain (Homo sapiens) (UniProt P07437). The experiment can be described thus: Binding affinity to TUBB in HEK293 proteomes assessed as spectral count ratio at 20 uM incubated for 16 hrs by TAMRA biotin-azide dye based LC-MS/MS analysis relative to control. Summed up:
as §1

Experiment [18] addresses Elongation factor 1-alpha 1 (Homo sapiens) (UniProt P68104). Briefly: Binding affinity to EEF1A1 in HEK293 proteomes assessed as spectral count ratio at 20 uM incubated for 16 hrs by TAMRA biotin-azide dye based LC-MS/MS analysis relative to control. Summed up: as §1
The subject of experiment [19] is HEK293. The experiment can be described thus: Binding affinity to HEK293 proteomes assessed as compound-Cysteine adduct formation at 1 uM incubated for 24 hrs by LC-MS/MS analysis. Conditions: Homo sapiens. Type of experiment: cell-based.
Experiment [20] concerns the target D-3-phosphoglycerate dehydrogenase (Homo sapiens) (UniProt O43175). The experiment can be described thus: Binding affinity to PHGDH in HEK293 proteomes at 20 uM incubated for 16 hrs by TAMRA biotin-azide dye based LC-MS/MS analysis. Type of experiment: cell-based. Summed up: as §1
For experiment [21], the target named is Tubulin beta-2A chain (Homo sapiens) (UniProt Q13885). The experiment can be described thus: Binding affinity to TUBB2A in HEK293 proteomes assessed as spectral count ratio at 20 uM incubated for 16 hrs by TAMRA biotin-azide dye based LC-MS/MS analysis relative to control. An outline of the steps:
as §1

Experiment [22] deals with Actin, cytoplasmic 1 (Homo sapiens) (UniProt P60709). Briefly: Binding affinity to ACTB in HEK293 proteomes assessed as spectral count ratio at 20 uM incubated for 16 hrs by TAMRA biotin-azide dye based LC-MS/MS analysis relative to control. An outline of the steps:
as §1

Active and inactive are the calls of the source. The rule behind the calls is not given here.

Chain of Tubulin alpha-1B chain (Homo sapiens) (P68363 whole entry, looked up): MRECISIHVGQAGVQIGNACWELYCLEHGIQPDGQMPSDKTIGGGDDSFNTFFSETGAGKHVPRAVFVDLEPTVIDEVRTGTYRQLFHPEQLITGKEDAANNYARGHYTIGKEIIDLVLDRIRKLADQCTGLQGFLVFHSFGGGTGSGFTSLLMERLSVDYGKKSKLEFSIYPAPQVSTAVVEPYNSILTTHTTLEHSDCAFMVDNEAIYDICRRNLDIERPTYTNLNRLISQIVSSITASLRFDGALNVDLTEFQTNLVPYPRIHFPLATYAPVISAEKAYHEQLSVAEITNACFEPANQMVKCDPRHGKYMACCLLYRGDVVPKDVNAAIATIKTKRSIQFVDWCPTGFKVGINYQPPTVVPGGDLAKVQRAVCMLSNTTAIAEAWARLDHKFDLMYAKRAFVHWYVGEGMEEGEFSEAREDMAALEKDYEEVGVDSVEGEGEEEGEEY
Chain of Heterogeneous nuclear ribonucleoprotein H (Homo sapiens) (P31943 whole entry): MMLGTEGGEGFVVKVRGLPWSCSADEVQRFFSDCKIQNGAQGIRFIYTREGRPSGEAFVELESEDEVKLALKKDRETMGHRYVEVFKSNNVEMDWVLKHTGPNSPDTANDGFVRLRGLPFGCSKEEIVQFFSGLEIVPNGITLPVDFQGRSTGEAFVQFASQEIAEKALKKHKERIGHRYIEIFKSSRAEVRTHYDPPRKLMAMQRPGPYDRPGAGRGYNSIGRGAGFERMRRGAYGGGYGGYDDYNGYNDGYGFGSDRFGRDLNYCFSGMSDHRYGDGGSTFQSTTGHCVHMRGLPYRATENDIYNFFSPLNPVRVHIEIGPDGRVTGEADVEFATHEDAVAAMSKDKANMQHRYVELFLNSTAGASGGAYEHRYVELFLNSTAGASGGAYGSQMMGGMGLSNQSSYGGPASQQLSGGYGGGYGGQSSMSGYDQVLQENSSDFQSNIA
Chain of Heat shock 70 kDa protein 1A/1B (Homo sapiens) (P0DMV8 whole entry, looked up, the tested form may be a part): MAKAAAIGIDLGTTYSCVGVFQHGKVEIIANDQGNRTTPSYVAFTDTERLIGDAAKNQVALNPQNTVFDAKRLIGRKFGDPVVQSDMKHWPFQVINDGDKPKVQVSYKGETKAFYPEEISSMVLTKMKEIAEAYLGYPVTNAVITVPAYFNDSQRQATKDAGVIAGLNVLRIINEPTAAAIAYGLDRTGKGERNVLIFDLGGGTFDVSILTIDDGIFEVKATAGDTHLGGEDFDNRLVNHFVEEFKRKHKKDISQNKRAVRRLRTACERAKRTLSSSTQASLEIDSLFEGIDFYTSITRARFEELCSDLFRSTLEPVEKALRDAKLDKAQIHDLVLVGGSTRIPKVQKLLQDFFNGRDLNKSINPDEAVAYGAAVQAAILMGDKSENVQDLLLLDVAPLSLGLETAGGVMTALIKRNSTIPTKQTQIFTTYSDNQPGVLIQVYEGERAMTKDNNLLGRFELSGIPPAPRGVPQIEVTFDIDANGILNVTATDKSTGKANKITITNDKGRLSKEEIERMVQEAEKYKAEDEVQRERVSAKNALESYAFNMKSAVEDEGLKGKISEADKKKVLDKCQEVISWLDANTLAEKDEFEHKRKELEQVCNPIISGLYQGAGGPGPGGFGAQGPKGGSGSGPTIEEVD
Chain of Heat shock 70 kDa protein 1A/1B (Homo sapiens) (P0DMV9 whole entry, looked up, the tested form may be a part): as the sequence (P0DMV8 whole entry, looked up, the tested form may be a part) above
Chain of Elongation factor 1-alpha 1 (Homo sapiens) (P68104 whole entry): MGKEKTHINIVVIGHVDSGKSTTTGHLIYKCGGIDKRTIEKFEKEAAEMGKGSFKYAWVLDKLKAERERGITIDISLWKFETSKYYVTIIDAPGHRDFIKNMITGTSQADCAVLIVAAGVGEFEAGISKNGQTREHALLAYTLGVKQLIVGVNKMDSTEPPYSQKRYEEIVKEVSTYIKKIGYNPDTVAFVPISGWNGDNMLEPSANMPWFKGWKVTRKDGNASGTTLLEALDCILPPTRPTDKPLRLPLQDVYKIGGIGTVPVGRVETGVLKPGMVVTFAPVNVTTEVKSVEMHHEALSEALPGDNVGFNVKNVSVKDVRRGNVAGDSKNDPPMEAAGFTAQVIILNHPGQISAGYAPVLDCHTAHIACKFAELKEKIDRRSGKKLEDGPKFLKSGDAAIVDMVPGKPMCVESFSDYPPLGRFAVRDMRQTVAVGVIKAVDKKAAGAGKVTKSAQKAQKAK
Chain of Alpha-enolase (Homo sapiens) (P06733 whole entry): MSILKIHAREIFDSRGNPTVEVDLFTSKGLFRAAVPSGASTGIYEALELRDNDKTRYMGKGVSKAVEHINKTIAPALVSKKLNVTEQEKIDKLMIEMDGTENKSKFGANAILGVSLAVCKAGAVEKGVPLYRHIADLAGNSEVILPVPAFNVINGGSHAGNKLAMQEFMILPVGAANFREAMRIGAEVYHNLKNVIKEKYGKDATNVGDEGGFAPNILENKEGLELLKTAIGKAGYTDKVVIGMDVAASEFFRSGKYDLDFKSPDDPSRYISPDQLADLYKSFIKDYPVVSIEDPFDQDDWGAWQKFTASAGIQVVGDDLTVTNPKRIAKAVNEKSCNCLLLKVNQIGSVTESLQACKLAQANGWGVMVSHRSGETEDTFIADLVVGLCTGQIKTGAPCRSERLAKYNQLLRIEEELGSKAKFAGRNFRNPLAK
Chain of Tubulin (Sus scrofa) (P02550 whole entry, looked up): as the sequence (P68363 whole entry, looked up) above, with L136S, S232G, I265A, S340T, Q358E counted along it
Chain of Tubulin (Sus scrofa) (P02554 whole entry, looked up): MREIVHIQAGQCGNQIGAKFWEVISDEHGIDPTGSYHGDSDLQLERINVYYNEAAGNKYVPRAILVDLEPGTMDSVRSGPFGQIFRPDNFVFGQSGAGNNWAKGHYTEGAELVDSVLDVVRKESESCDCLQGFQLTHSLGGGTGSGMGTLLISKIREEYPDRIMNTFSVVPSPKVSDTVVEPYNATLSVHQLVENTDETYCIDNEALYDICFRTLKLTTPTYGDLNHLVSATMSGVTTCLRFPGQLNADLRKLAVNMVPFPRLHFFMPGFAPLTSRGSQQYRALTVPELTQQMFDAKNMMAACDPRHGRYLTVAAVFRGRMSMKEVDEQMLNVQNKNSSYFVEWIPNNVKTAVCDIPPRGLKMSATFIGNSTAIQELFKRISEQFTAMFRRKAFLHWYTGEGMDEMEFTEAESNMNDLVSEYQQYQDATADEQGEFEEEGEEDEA
Chain of D-3-phosphoglycerate dehydrogenase (Homo sapiens) (O43175 whole entry): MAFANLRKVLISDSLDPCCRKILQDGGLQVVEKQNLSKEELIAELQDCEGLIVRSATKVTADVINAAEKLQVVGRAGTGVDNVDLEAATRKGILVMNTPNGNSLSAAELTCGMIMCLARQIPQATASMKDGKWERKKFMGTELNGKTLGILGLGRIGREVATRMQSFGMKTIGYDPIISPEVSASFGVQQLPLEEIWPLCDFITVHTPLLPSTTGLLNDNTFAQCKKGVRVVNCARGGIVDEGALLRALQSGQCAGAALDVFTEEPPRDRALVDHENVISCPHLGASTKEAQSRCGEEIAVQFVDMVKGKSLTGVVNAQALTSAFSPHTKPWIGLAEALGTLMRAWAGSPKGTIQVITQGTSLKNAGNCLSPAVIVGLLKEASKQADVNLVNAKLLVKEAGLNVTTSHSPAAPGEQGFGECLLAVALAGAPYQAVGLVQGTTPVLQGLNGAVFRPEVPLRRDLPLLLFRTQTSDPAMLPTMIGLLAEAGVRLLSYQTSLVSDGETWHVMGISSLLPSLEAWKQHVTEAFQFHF
Chain of Tubulin beta-4A chain (Homo sapiens) (P04350 whole entry): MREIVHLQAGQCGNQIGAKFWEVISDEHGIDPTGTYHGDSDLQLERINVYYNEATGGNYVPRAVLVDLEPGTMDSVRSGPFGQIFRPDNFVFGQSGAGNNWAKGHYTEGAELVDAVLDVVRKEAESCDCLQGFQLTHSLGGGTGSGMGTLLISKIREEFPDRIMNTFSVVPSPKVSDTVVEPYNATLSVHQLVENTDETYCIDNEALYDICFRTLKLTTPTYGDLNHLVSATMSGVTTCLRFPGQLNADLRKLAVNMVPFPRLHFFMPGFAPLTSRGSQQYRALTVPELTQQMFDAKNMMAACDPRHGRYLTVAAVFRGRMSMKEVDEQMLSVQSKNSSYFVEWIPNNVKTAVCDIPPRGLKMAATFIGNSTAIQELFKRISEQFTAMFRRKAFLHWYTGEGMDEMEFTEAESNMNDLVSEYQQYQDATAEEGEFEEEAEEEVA
Chain of Tubulin alpha-1A chain (Homo sapiens) (Q71U36 whole entry, looked up): as the sequence (P68363 whole entry, looked up) above, with S232G, S340T counted along it
Chain of Creatine kinase B-type (Homo sapiens) (P12277 whole entry): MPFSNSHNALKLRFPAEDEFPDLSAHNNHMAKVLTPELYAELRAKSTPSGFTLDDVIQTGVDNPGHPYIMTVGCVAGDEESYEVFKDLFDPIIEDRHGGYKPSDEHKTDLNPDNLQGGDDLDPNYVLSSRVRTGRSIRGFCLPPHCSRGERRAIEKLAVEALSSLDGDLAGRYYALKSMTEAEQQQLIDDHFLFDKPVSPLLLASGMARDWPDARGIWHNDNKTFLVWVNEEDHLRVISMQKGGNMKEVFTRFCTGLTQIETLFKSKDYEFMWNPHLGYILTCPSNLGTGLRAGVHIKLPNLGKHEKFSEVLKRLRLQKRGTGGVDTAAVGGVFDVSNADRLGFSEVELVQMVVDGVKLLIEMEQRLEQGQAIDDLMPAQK

For the compound `CC1=NN(c2ccc(C(=O)O)cc2)C(=O)/C1=C\c1ccc(-c2cc(C)c(C)cc2[N+](=O)[O-])o1`, the inhibition result at Tubulin (Sus scrofa) is “Dose-dependent effect”.
For `C#CCNC(=O)c1ccc(N2N=C(C)/C(=C/c3ccc(-c4cc(C)c(C)cc4[N+](=O)[O-])o3)C2=O)cc1`, the result (in experiment [1]; in the experiment with HEK293 [19]; in [20]) was Active. Moreover, the fold change (FC) in experiment [2] worked out at 19; in experiment [4], 17; in experiment [6], 8; in [8], 25; in experiment [9], 24; in experiment [10] it was 25. In addition, the fold change (FC) in experiment [11] turned out to be 7; in experiment [12], 16; in experiment [13], 9; in experiment [14], 64; in [15] it was 16; in experiment [16], 25. Also, the fold change (FC) came out at 36 in experiment [17], 12 in experiment [18], 25 in experiment [21] and 4 in experiment [22]. Moreover, the Activity entry in the experiment with HEK293 [3] was “Dose-dependent effect”. The outcome in the experiment with HEK293 [5] was inactive. For the same compound, the IC50 in experiment [7] was 14.1 µM.
